{"source": "ChEMBL document CHEMBL2429840", "about": "“The lignan (-)-hinokinin displays modulatory effects on human monoamine and GABA transporter activities” (J Nat Prod, 2013)", "key": {"[1]": {"biological_target": "T1, Sodium-dependent dopamine transporter (Homo sapiens, UniProt Q01959)", "T1 sequence (Q01959 whole entry)": "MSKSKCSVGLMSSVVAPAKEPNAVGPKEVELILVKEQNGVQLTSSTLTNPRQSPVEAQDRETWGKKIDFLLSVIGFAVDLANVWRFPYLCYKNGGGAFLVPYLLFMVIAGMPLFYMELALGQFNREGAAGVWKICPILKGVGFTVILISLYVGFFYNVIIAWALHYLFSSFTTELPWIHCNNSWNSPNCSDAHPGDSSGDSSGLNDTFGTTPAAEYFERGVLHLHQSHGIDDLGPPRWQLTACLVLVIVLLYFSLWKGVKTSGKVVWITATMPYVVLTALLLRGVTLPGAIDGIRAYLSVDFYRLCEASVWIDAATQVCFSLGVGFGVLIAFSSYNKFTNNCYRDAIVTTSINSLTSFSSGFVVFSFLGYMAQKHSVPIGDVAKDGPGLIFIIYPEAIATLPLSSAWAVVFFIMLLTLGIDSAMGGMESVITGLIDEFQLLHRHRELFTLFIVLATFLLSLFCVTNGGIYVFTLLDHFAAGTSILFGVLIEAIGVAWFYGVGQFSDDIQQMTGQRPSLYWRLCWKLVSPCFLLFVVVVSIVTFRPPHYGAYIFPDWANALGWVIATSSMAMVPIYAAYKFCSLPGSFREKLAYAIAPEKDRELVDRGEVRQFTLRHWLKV", "test": "Inhibition of human DAT expressed in MDCK cells using [3H]-dopamine as substrate after 10 mins by scintillation counting", "type": "cell-based", "summary_of_the_method": "(§1)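 Transfected MDCK cells were washed with PBS-CM and preincubated 10 min at room temperature with compound (0.2–200 or 0.5–500 μM) or vehicle. Uptake of 50 nM radiolabeled substrate then ran for 10 min at room temperature, with RO 41-0960 added for dopamine. Naive MDCK background was subtracted. IC50 came from nonlinear regression of three independent assays run in triplicate.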"}, "[2]": {"biological_target": "T2, Sodium-dependent noradrenaline transporter (Homo sapiens, UniProt P23975)", "T2 sequence (P23975 whole entry)": "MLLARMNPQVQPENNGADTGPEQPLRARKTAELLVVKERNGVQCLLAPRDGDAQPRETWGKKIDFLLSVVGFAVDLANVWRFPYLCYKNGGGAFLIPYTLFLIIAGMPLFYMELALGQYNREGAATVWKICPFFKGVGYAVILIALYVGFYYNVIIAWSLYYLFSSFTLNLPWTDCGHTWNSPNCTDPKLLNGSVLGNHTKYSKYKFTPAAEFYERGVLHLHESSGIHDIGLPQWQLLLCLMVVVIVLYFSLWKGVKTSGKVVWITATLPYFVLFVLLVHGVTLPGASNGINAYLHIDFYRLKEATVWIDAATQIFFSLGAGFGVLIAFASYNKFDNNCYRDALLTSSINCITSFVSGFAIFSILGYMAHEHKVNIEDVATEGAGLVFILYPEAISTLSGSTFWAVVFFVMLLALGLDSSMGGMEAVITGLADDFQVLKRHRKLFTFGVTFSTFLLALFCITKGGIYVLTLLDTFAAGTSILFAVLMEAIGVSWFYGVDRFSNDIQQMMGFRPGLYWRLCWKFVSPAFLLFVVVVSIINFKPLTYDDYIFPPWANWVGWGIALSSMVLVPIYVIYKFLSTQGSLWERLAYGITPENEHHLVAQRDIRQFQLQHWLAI", "test": "Inhibition of human NET expressed in MDCK cells using [3H]-norepinephrine as substrate after 10 mins by scintillation counting", "type": "cell-based", "summary_of_the_method": "as §1"}, "[3]": {"biological_target": "Sodium-dependent serotonin transporter (Homo sapiens, UniProt P31645)", "sequence (P31645 whole entry)": "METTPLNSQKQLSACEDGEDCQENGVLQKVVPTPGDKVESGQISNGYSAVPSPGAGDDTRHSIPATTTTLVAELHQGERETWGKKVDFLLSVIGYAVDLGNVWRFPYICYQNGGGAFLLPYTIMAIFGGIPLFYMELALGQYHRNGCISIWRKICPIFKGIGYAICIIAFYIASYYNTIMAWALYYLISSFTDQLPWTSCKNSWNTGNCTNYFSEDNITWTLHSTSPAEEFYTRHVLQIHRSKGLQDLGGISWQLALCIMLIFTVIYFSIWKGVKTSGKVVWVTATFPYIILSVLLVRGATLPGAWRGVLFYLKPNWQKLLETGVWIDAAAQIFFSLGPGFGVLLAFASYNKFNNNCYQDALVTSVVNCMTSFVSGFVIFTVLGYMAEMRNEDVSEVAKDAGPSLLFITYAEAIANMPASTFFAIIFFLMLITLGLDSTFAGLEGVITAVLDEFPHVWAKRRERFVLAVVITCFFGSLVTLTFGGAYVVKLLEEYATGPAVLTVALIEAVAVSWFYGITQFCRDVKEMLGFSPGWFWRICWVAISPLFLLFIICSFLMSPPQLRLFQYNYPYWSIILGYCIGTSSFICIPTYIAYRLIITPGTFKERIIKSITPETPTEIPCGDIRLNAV", "test": "Inhibition of human SERT expressed in MDCK cells using [3H]-serotonin as substrate after 10 mins by scintillation counting", "type": "cell-based", "summary_of_the_method": "as §1"}, "[4]": {"biological_target": "T3, Sodium- and chloride-dependent GABA transporter 1 (Homo sapiens, UniProt P30531)", "test": "Inhibition of GAT-1 (unknown origin)", "summary_of_the_method": "(§2)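 Transporter transiently expressed in COS-7 cells, with compound tested in dose–response (EAATs at 0.5–500 μM) against vehicle. Nonspecific uptake from empty-vector (pcDNA3) COS-7 sister cultures was subtracted. IC50 came from nonlinear regression of at least three independent experiments run in triplicate.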"}, "[5]": {"biological_target": "T2, Sodium-dependent noradrenaline transporter", "test": "Inhibition of human NET expressed in MDCK cells using [3H]-norepinephrine as substrate at 200 uM after 10 mins by scintillation counting", "type": "cell-based"}, "[6]": {"biological_target": "T3, Sodium- and chloride-dependent GABA transporter 1", "test": "Activity at GAT1 (unknown origin) expressed in african green monkey COS7 cells assessed as GABA release at 0.5 to 500 uM after 10 mins using [3H]-GABA pretreated for 1 hr before compound addition followed by wash out by reversed transport efflux assay", "type": "cell-based", "details": "COS-7", "summary_of_the_method": "(§3)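 Reverse-transport efflux of preloaded substrate: hDAT in MDCK GFP-hDAT cells, hNET and GAT-1 in transiently transfected COS-7 cells. Compound tested at 0.5–500 μM against vehicle (basal) release. Non-radiolabeled substrate served as the positive control for assay integrity.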"}, "[7]": {"biological_target": "T3, Sodium- and chloride-dependent GABA transporter 1", "test": "Inhibition of GAT-1 (unknown origin) expressed in african green monkey COS7 cells using [3H]-GABA as substrate after 10 mins by scintillation counting", "type": "cell-based, COS-7", "summary_of_the_method": "as §2"}, "[8]": {"test": "Toxicity in Wistar rat peripheral blood micronucleus"}, "[9]": {"biological_target": "T3, Sodium- and chloride-dependent GABA transporter 1", "test": "Non-competitive inhibition of GAT-1 (unknown origin) expressed in african green monkey COS7 cells using [3H]-GABA as substrate", "type": "cell-based", "details": "COS-7", "summary_of_the_method": "(§4)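 Cells were preincubated with or without 20 μM compound for 10 min at room temperature. Uptake then ran with eight concentrations of unlabeled/radiolabeled substrate mix, in triplicate. Dopamine (99.9%:0.1%, 45 nM–100 μM) was used in hDAT MDCK cells and GABA (99.95%:0.05%) in GAT-1 COS-7 cells. Nonspecific uptake was subtracted, Michaelis–Menten Vmax/KM were fitted, and n≥3 independent assays were analysed by paired t-test.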"}, "[10]": {"biological_target": "T1, Sodium-dependent dopamine transporter", "test": "Activity at human DAT expressed in MDCK cells assessed as dopamine release at 0.5 to 500 uM after 10 mins using [3H]-dopamine pretreated for 1 hr before compound addition followed by wash out by reversed transport efflux assay", "type": "cell-based", "summary_of_the_method": "as §3"}, "[11]": {"biological_target": "T2, Sodium-dependent noradrenaline transporter", "test": "Non-competitive inhibition of human NET expressed in COS-7 cells using [3H]-norepinephrine as substrate"}, "[12]": {"biological_target": "Excitatory amino acid transporter 2 (Homo sapiens, UniProt P43004)", "sequence (P43004 whole entry)": "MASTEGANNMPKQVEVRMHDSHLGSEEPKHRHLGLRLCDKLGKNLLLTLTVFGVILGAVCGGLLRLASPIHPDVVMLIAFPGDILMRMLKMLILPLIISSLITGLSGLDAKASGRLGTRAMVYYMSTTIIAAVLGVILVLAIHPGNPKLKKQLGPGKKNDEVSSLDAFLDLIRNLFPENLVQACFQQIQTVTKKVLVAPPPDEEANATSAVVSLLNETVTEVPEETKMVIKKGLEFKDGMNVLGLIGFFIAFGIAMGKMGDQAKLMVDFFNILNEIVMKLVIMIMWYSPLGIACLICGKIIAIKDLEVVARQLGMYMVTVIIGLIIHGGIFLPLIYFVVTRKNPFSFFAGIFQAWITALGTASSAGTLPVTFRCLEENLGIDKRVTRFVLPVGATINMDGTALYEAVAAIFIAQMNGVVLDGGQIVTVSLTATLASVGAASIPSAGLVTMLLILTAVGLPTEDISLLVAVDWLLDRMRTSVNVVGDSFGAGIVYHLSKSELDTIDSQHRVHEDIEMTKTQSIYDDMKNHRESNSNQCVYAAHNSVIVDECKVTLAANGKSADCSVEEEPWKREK", "test": "Inhibition of EAAT2 (unknown origin) expressed in african green monkey COS7 cells using [3H]-glutamic acid as substrate after 10 mins by scintillation counting", "type": "cell-based, COS-7", "summary_of_the_method": "as §2"}, "[13]": {"biological_target": "T3, Sodium- and chloride-dependent GABA transporter 1", "test": "Allosteric modulation of GAT-1 (unknown origin) expressed in african green monkey COS7 cells using [3H]-GABA as substrate at 20 uM", "type": "cell-based", "details": "COS-7", "summary_of_the_method": "as §4"}, "[14]": {"biological_target": "T1, Sodium-dependent dopamine transporter", "test": "Non-competitive inhibition of human DAT expressed in MDCK cells using [3H]-dopamine as substrate", "type": "cell-based", "summary_of_the_method": "as §4"}, "[15]": {"biological_target": "Excitatory amino acid transporter 1 (Homo sapiens, UniProt P43003)", "sequence (P43003 whole entry)": "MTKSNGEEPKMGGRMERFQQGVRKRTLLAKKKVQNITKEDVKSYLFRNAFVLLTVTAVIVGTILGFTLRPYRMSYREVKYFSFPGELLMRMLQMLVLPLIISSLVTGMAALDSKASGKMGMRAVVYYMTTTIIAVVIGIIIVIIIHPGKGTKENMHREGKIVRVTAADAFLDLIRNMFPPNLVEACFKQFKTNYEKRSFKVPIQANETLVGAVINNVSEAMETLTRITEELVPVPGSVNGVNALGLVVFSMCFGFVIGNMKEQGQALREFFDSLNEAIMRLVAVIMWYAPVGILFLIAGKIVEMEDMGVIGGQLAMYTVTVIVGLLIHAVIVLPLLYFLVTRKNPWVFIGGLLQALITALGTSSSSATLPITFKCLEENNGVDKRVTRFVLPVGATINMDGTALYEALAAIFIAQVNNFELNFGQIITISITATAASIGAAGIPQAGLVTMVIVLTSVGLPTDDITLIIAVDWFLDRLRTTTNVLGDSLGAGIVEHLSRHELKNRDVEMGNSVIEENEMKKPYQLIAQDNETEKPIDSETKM", "test": "Inhibition of EAAT1 (unknown origin) expressed in african green monkey COS7 cells using [3H]-glutamic acid as substrate after 10 mins by scintillation counting", "type": "cell-based, COS-7", "summary_of_the_method": "as §2"}, "[16]": {"biological_target": "T4, Excitatory amino acid transporter 3 (Homo sapiens, UniProt P43005)", "T4 sequence (P43005 whole entry)": "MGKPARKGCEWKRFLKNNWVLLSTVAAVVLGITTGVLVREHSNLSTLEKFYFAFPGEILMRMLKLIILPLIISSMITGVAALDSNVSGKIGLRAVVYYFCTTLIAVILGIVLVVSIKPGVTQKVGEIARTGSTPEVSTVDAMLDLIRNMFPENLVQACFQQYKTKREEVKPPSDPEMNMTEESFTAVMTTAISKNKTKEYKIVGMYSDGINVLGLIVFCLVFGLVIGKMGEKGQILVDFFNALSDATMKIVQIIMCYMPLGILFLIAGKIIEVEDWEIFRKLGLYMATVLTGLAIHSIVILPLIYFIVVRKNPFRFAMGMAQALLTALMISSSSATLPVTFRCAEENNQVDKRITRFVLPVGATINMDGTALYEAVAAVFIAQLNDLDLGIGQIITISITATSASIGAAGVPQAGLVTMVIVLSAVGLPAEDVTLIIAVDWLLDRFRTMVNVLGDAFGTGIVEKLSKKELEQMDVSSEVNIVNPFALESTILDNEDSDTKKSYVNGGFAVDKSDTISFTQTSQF", "test": "Inhibition of EAAT3 (unknown origin) expressed in african green monkey COS7 cells using [3H]-glutamic acid as substrate after 10 mins by scintillation counting", "type": "cell-based, COS-7", "summary_of_the_method": "as §2"}, "[17]": {"biological_target": "T2, Sodium-dependent noradrenaline transporter", "test": "Activity at human NET expressed in african green monkey COS7 cells assessed as norepinephrine release at 0.5 to 500 uM after 10 mins using [3H]-norepinephrine pretreated for 1 hr before compound addition followed by wash out by reversed transport efflux assay", "type": "cell-based", "details": "COS-7", "summary_of_the_method": "as §3"}, "[18]": {"biological_target": "T5, Sodium- and chloride-dependent glycine transporter 1 (Homo sapiens, UniProt P48067)", "T5 sequence (P48067 whole entry)": "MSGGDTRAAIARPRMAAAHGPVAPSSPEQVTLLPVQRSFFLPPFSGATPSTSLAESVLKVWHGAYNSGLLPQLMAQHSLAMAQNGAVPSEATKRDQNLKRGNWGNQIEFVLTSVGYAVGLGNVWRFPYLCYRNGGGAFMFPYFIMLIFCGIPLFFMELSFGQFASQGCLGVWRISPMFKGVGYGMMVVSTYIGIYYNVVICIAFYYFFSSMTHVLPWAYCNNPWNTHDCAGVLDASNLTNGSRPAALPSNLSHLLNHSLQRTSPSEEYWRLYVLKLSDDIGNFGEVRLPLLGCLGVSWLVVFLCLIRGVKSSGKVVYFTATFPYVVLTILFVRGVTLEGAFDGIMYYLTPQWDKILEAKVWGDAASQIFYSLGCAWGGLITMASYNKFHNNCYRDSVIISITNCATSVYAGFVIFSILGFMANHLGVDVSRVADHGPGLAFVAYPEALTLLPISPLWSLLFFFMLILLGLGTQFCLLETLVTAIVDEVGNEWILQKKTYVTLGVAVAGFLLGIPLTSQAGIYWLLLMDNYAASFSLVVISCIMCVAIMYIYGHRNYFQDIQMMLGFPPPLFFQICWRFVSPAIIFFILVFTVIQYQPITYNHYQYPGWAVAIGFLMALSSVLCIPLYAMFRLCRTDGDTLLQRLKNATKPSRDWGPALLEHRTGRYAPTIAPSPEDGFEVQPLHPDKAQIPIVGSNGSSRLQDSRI", "test": "Inhibition of GlyT1 (unknown origin) expressed in MDCK cells using [3H]-glycine as substrate after 10 mins by scintillation counting", "type": "cell-based", "summary_of_the_method": "as §1"}, "[19]": {"biological_target": "T6, Sodium- and chloride-dependent GABA transporter 3 (Homo sapiens, UniProt P48066)", "T6 sequence (P48066 whole entry)": "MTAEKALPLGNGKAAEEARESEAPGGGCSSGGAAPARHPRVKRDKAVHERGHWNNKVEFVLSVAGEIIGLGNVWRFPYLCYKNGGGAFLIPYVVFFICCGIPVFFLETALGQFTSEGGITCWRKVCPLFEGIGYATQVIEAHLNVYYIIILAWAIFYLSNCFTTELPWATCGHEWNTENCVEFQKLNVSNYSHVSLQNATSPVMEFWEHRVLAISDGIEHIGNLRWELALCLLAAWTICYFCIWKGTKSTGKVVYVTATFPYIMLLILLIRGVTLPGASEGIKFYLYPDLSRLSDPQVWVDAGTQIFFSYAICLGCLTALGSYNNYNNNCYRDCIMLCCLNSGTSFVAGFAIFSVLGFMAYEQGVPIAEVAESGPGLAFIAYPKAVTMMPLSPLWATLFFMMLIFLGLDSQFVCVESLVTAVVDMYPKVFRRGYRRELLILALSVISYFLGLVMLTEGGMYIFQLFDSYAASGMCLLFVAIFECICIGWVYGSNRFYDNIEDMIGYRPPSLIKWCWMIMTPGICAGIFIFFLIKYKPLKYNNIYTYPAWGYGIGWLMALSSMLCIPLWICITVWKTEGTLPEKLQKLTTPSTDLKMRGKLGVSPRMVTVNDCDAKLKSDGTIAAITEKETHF", "test": "Inhibition of GAT-3 (unknown origin) expressed in african green monkey COS7 cells using [3H]-GABA as substrate after 10 mins by scintillation counting", "type": "cell-based, COS-7", "summary_of_the_method": "as §2"}}, "note": "Active and inactive are the calls of the source. The calls are words filed in the database; no cut-off is given here."}
{"smiles": "O[C@H]1OC[C@H](Cc2ccc3c(c2)OCO3)[C@H]1Cc1ccc2c(c1)OCO2", "values": [{"measurement": "IC50", "setting": "[1]", "result": 12, "unit": "µM"}, {"measurement": "inhibition", "setting": "[1]", "result": "Dose-dependent effect"}, {"measurement": "IC50", "setting": "[2]", "result": "> 200", "unit": "µM"}, {"measurement": "IC50", "setting": "[3]", "result": "> 200", "unit": "µM"}]}
{"smiles": "O=C(O)C1=CCCN(CCOC(c2ccc(C(F)(F)F)cc2)c2ccc(C(F)(F)F)cc2)C1", "values": [{"measurement": "IC50", "setting": "[4]", "result": 0.26, "unit": "µM"}]}
{"smiles": "O=C(O)C1=CCCN(CCON=C(c2ccccc2)c2ccccc2)C1", "values": [{"measurement": "IC50", "setting": "[4]", "result": 0.04, "unit": "µM"}]}
{"smiles": "COC1OC[C@@H](Cc2ccc3c(c2)OCO3)[C@@H]1Cc1ccc2c(c1)OCO2", "note": "(stereo partly drawn) [(-)-O-METHYLCUBEBIN]", "values": [{"measurement": "inhibition", "setting": "[5]", "result": "inactive"}, {"measurement": "IC50", "setting": "[1]", "result": 78.6, "unit": "µM"}, {"measurement": "IC50", "setting": "[3]", "result": 90.3, "unit": "µM"}]}
{"smiles": "O=C1OC[C@H](Cc2ccc3c(c2)OCO3)[C@H]1Cc1ccc2c(c1)OCO2", "note": "[HINOKININ]", "values": [{"measurement": "Activity", "setting": "[6]", "result": "inactive"}, {"measurement": "IC50", "setting": "[1]", "result": 8.35, "unit": "µM"}, {"measurement": "inhibition", "setting": "[1]", "result": "Dose-dependent effect"}, {"measurement": "IC50", "setting": "[7]", "result": 20.6, "unit": "µM"}, {"measurement": "Activity", "setting": "[8]", "result": "Non-toxic"}, {"measurement": "IC50", "setting": "[2]", "result": 8.76, "unit": "µM"}, {"measurement": "IC50", "setting": "[3]", "result": 175, "unit": "µM"}, {"measurement": "inhibition", "setting": "[9]", "result": "Active"}, {"measurement": "Activity", "setting": "[10]", "result": "inactive"}, {"measurement": "inhibition", "setting": "[11]", "result": "Active"}, {"measurement": "IC50", "setting": "[12]", "result": "> 100", "unit": "µM"}, {"measurement": "Activity", "setting": "[13]", "result": "Active"}, {"measurement": "inhibition", "setting": "[14]", "result": "Active"}, {"measurement": "IC50", "setting": "[15]", "result": "> 500", "unit": "µM"}, {"measurement": "IC50", "setting": "[16]", "result": "> 500", "unit": "µM"}, {"measurement": "Activity", "setting": "[17]", "result": "inactive"}, {"measurement": "IC50", "setting": "[18]", "result": "> 500", "unit": "µM"}, {"measurement": "IC50", "setting": "[19]", "result": "> 500", "unit": "µM"}]}
